Source: PubChem (several laboratories)
In the library only some 2.9% were active in any assay of this set; here they are far more common.
SENP8 block-1: SENP8 protease inhibition; 1.2% of 330,000 active; inhibition, % at 10 µM; Q96LD8; purified SENP8, Z-RLRGG-aminoluciferin cleavage, luminescence; in the data active = inhibition above about 50%
Target sequence (Q96LD8 whole entry, looked up): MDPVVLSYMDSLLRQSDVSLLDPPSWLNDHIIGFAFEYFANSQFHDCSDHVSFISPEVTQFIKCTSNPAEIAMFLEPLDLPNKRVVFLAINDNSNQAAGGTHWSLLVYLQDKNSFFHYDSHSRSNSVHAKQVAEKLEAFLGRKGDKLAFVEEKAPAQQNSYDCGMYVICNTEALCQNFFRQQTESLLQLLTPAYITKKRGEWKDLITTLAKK
HSP90 refold inh: blocks HSP90-mediated luciferase refolding in reticulocyte lysate; inhibition, % at 5.6 µM; Rabbit reticulocyte lysate, luciferase refolding luminescence, 3 h; 0.91% of 290,000 active; AID 1789;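 active = inhibition above the screen-wide mean plus 3 SD, computed separately per campaign, cut at about 16% in these data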;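 note: inhibitors lower the luminescence because luciferase stays unfolded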
SENP8 block-2: SENP8 (human) protease inhibition; recombinant SENP8, Nedd8 substrate fluorescence; inhibition, % at 20 µM; 0.64% of 360,000 active; in the data active = inhibition mostly above about 40%, no sharp cut-off; inactive = mostly below about 27%
SENP6 inh: inhibitors of human SENP6 protease; 1.8% of 330,000 active; inhibition, % at 10 µM; Q9GZR1; Recombinant SENP6 catalytic domain, aminoluciferin luminescence;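 active = inhibition above about 50% at the single tested dose, limit read from the data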
SENP7 block: blocks the human protease SENP7 | Q9BQF6 | recombinant SENP7, Z-RLRGG-aminoluciferin luminescence, 40 min | inhibition, % at 5 µM | 1.5% of 330,000 active;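 active = inhibition above about 50% at the single test dose, limit read from the data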
SENP1 inh: SENP1 (human) catalytic domain inhibition | Q9P0U3 | recombinant SENP1 catalytic domain, CyPet-SUMO1-YPet FRET cleavage | inhibition, % at 10 µM | 0.21% of 360,000 active | AID 624204;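 active = inhibition at least 30% at 10 µM, raw YFP signal under a set limit, fluorescence ratio 0.5 to 1.5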
Target sequence (Q9P0U3 419-644 limits assumed): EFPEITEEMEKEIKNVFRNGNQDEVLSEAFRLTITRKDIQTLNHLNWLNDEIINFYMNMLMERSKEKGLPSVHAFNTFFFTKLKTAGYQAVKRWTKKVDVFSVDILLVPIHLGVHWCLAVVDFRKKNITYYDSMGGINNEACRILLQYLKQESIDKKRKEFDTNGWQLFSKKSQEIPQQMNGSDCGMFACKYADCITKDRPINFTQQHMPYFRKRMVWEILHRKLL
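Test system: hSENP1 catalytic domain, recombinant; Amount: 20 pM final SENP1 enzyme; Medium: Tris pH 8 buffer plus EDTA, NaCl, BME, BSA, NP40, catalase; Schedule: 50 min enzyme reaction, room temperature, light-protected; Technique: FRET fluorescence in CFP and YFP emission channels; Controls: no-enzyme wells low, DMSO-plus-enzyme wells high control.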
SENP8 conf: human SENP8 inhibition, confirmed; shares compounds with SENP7 block; Recombinant SENP8, Z-RLRGG-aminoluciferin luminescence, 60 min; inhibition, % at 12.5 µM; 40% of 6,200 active; AID 488912;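 active = mean inhibition across replicates above about 50%, limit read from the data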
SENP6 conf: human SENP6 inhibition, confirmed; shares compounds with SENP7 block; recombinant SENP6, Z-RLRGG-aminoluciferin luminescence; inhibition, % at 12.5 µM; 58% of 6,200 active; AID 488915
SENP7 confirm: confirmation of human SENP7 protease inhibitors. shares compounds with SENP7 block. recombinant SENP7, Z-RLRGG-aminoluciferin luminescence, 40 min. inhibition, % at 12.5 µM. 69% of 6,200 active. AID 488917
Casp3 SENP sel: selectivity test for SENP inhibitors: human caspase-3 inhibition | shares compounds with SENP7 block | purified caspase-3, Z-DEVD-aminoluciferin luminescence, 60 min | inhibition, % at 12.5 µM | 60% of 6,200 active | AID 488918;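 active = mean inhibition above about 50%, limit read from the data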
Luc interf: luminescence interference (SENP counter-screen) | shares compounds with SENP7 block | Pre-incubated SENP8/Z-RLRGG-aminoluciferin, luciferase luminescence interference | inhibition, % at 12.5 µM | 39% of 6,200 active | AID 488919;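 active = mean inhibition above about 50% when retested at one dose, limit read from the data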
A number is an active result; i = inactive; nt = not tested or not shown.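 Rule for the calls, unless noted: active = mean inhibition above about 50% in the one-dose retest (limit read from the data); inactive = the rest.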

SMILES	SENP8 block-1	HSP90 refold inh	SENP8 block-2	SENP6 inh	SENP7 block	SENP1 inh	SENP8 conf	SENP6 conf	SENP7 confirm	Casp3 SENP sel	Luc interf
CCCCCC(=O)N1C[C@@H](n2cc(C3CC3)nn2)[C@H](O)C[C@@H]1c1ccc(Cl)cc1	nt	nt	i	nt	nt	i	nt	nt	nt	nt	nt
O=C(NC1CCCCC1)C(c1ccccc1)N(C(=O)c1csnn1)C1CCCC1 (stereo not given)	i	i	i	i	i	i	nt	nt	nt	nt	nt
CCCCOc1ccc(C(=O)Nc2ccncc2)cc1	i	i	i	57.0	i	i	i	i	77.0	52.2	i
COc1ccc(CNC(=O)c2sc3nc4c(c(C(F)(F)F)c3c2N)CCC4)cc1	i	i	nt	i	i	nt	nt	nt	nt	nt	nt
CCOc1ncccc1C(=O)NCCc1ccc(Cl)cc1	i	i	i	i	i	i	nt	nt	nt	nt	nt
COc1ccc(-n2nc3ccc(NS(C)(=O)=O)cc3n2)cc1Cl	51	i	i	72	74	i	i	i	75	55	i
COc1cc(O)c2c(c1)OC(C)(C)CC2=O	i	i	i	i	i	i	nt	nt	nt	nt	nt
COc1cccc(C(=O)Nc2sc3c(c2C(=O)O)CCCC3)c1	84	i	i	89	i	i	i	74	68	79	i
Nc1c(Cl)cc2c(c1Oc1ccccc1)C(=O)c1ccccc1C2=O	i	i	i	58	i	70	i	i	i	i	i
Cc1cc(C(=O)Nc2ccc3ccccc3c2)c(C)o1	73.3	i	i	84.3	68.7	i	84.5	84.3	96.5	65.8	67.6
Cc1cc(N)ccc1-n1nc2ccccc2n1	i	nt	i	i	i	i	nt	nt	nt	nt	nt
CCOc1cc2c(C#N)c(N(CC)CC)nc(N)c2c(N)n1	i	nt	i	72	i	i	i	i	i	i	i
CCOC(=O)[C@]12CCC=C1N(Cc1ccc(Cl)cc1Cl)C(=O)[C@H](CC(=O)NCCCOC)C2	nt	nt	i	nt	nt	i	nt	nt	nt	nt	nt
Cc1ccccc1/C(N)=N/OC(=O)c1cccs1	i	i	i	74	i	i	56	55	84	80	62
CC(=O)Nc1ccc2c(c1)CCCC2	i	i	i	i	i	i	nt	nt	nt	nt	nt
NC1=C(Br)C(=O)c2ccccc2C1=O	54	i	104	76	i	i	i	63	i	78	i
O=C(Nc1ccc2c(c1)OCCO2)c1coc2ccccc2c1=O	86	i	i	98	98	i	86	85	92	71	i
COc1ccc(N2CCN(C(=O)C3CCN(C(=O)c4cccc(Cl)c4)CC3)CC2)cc1	i	i	i	i	i	i	nt	nt	nt	nt	nt
Cc1oc2ccc(OCc3ccc(F)cc3)cc2c1C(=O)O	i	i	i	55	i	i	i	i	73	62	61
O=C(N/N=C1/CCc2ccccc21)C1CC1	i	i	i	i	i	i	nt	nt	nt	nt	nt
Cn1cc(Cl)c(C(=O)Nc2nc3ccccc3s2)n1	95.5	i	i	96.2	i	i	i	98.1	102.9	96.2	i
CCOc1ccc(S(=O)(=O)N2CCCC(C(=O)N3CCOCC3)C2)cc1Cl (stereo not given)	i	i	i	i	i	i	nt	nt	nt	nt	nt
Cc1ccc(C(=O)Nc2sc3c(c2C(=O)O)CCCC3)o1	91	i	i	89	75	i	95	94	101	96	92
O=C(Nc1ccc2c(c1)CCC2)c1cc2ccccc2o1	i	i	i	77	68	i	61	65	87	i	58
CCCOc1ncnc2c1[nH]c1ccccc12	i	i	i	i	i	i	nt	nt	nt	nt	nt
SMILES	SENP8 block-1	HSP90 refold inh	SENP8 block-2	SENP6 inh	SENP7 block	SENP1 inh	SENP8 conf	SENP6 conf	SENP7 confirm	Casp3 SENP sel	Luc interf
CCCOC(=O)c1ccc(NC(=O)c2ccoc2C)cc1	89	i	i	95	93	i	94	95	101	92	66
Cc1ccc(-n2nc3ccc(N)cc3n2)c(C)c1	65	i	i	78	i	i	i	i	i	i	i
Cc1cc([N+](=O)[O-])ccc1N=Nc1c(N)[nH]n(-c2ccccc2)c1=O	i	i	i	i	i	i	nt	nt	nt	nt	nt
O=c1c2cc(Br)ccc2nc(-c2ccccc2)n1O	i	i	i	62.5	i	i	64.8	60.9	84.5	60.8	72.2
O=C(NCCCN1CCCCC1)c1ccc(CS(=O)c2ccc(Cl)cc2)o1 (stereo not given)	i	i	i	i	i	i	nt	nt	nt	nt	nt
Cn1c(O)c(N=NC(=O)c2ccccc2O)c2ccccc21	i	i	i	i	i	i	nt	nt	nt	nt	nt
CC(=O)c1ccc(N2CCN(C(=O)C3CCN(S(=O)(=O)c4cccs4)CC3)CC2)cc1	i	i	i	i	i	i	nt	nt	nt	nt	nt
CC1CCC(NC(=O)Cn2cnc3sccc3c2=O)CC1 (stereo not given)	i	nt	i	i	i	i	nt	nt	nt	nt	nt
CC(=O)Oc1ccc(/C=C2/CCc3ccccc3C2=O)cc1	95	i	i	97	97	i	96	100	102	94	98
